Converted amounts (≈) assume the structure as drawn. The source made the active and inactive calls. The rule behind the calls is not given here.
How the values were obtained:
[1] = Lipophilicity, log D of the compound at pH 7.4; format: physicochemical; conditions: buffer
[2] = biological target: T1, Serine/threonine-protein kinase PLK3 (Homo sapiens, UniProt Q9H4B4); experiment: Binding affinity to human PLK3 (42 to 334 residues) expressed in mammalian expression system assessed as unbound protein level at 1 uM by kinome scan-based assay
In short: (§1)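 Single-point KINOMEscan (scanEDGE) competition binding at 1 μM compound. Read-out is %Ctrl, with DMSO set as 100%Ctrl; lower values mean stronger binding.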
Target sequence in this assay (Q9H4B4 whole entry, looked up, the tested form may be a part): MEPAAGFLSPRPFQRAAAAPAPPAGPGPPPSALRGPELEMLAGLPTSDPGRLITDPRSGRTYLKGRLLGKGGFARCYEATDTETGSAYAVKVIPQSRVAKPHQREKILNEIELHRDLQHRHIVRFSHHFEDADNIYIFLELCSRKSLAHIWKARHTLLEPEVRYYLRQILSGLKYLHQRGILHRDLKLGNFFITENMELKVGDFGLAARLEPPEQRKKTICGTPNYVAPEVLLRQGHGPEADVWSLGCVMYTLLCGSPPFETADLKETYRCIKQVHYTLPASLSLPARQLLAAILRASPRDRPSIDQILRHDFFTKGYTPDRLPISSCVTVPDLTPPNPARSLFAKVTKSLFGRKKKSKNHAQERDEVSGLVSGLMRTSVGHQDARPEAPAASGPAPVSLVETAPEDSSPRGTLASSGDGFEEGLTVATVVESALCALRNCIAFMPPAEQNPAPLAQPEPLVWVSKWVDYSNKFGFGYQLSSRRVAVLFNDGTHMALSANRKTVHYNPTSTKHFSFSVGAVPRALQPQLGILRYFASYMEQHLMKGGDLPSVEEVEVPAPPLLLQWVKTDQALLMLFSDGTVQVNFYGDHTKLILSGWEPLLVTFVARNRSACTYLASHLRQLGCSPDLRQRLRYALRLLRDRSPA

[3] = biological target: T2, ALK tyrosine kinase receptor (Homo sapiens, UniProt Q9UM73); experiment: Inhibition of full-length C-terminal NanoLuc-tagged ALK (unknown origin) expressed in human HEK293 cells after 2 hrs by NanoBRET target engagement assay; format: cell-based
Target sequence in this assay (Q9UM73 whole entry, the tested form may be a part): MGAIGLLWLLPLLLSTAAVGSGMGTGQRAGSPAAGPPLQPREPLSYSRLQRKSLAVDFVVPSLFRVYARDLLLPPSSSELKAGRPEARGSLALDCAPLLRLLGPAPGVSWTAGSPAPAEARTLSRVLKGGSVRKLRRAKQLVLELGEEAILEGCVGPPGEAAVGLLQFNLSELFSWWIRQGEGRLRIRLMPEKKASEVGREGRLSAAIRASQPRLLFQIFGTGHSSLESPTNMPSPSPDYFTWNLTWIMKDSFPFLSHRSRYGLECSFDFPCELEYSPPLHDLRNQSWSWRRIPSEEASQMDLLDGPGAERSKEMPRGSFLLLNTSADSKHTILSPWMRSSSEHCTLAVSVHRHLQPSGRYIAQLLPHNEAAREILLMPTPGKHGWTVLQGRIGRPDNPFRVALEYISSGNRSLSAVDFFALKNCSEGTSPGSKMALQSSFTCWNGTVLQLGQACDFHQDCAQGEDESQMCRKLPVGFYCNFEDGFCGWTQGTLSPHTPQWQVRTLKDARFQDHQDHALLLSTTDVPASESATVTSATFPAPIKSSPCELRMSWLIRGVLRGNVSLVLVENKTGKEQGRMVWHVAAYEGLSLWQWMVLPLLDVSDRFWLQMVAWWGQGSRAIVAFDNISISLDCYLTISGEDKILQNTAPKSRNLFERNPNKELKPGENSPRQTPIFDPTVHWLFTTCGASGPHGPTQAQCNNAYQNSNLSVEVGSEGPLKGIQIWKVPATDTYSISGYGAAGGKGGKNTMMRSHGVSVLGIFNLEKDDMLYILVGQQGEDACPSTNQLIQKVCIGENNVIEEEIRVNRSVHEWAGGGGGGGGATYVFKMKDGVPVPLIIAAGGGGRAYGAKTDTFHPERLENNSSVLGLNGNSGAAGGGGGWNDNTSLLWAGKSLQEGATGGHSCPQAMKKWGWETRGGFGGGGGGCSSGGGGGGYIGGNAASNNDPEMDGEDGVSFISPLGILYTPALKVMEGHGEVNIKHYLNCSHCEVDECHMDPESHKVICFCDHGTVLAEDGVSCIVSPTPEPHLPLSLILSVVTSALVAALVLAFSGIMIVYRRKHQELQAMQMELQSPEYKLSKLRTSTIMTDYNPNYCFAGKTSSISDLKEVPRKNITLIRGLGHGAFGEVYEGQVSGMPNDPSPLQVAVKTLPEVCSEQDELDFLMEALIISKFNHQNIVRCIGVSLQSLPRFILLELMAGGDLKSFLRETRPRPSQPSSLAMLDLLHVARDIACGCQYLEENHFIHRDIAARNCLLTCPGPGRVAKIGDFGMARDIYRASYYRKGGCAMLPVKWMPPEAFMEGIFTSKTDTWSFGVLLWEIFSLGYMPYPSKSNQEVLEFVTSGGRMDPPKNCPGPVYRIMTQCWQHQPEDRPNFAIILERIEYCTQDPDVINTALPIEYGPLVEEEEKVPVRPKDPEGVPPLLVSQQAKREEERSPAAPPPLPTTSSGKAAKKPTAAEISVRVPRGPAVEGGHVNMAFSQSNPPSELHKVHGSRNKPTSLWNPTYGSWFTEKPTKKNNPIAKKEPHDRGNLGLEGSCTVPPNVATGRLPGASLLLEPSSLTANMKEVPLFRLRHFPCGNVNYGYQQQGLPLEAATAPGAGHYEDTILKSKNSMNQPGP

[4] = biological target: T3, Insulin receptor (Homo sapiens, UniProt P06213); experiment: Binding affinity to human INSR (997 to 1318 residues) expressed in mammalian expression system by kinome scan-based assay
[5] = biological target: T4, ALK tyrosine kinase receptor (Homo sapiens, UniProt Q9UM73, F1174L); experiment: Displacement of kinase tracer 236 from human N-terminal GST-tagged ALK F1174L mutant (1058 to 1620 residues) after 60 mins by LanthaScreen Eu--kinase binding assay
In short: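 LanthaScreen Eu binding assay. Mix 5 nM ALK F1174L, 30 nM Kinase Tracer 236 and 2 nM Eu-anti-GST antibody in 50 mM HEPES pH 7.5, 10 mM MgCl2, 1 mM EGTA, 0.01% Brij-35, 1 mM DTT. Compound runs 0.5 nM–100 μM in 1% DMSO. Incubate 60 min at room temperature. Read the 665 nm acceptor/donor emission ratio; fit log(inhibitor) vs ratio with a variable-slope equation.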

[6] = Partition coefficient, log P of the compound; format: physicochemical; conditions: octanol/water
[7] = Solubility of the compound in phosphate buffer at pH 7.4 b HPLC analysis; format: physicochemical
In short: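 Solubility measured by in-house HPLC method from phosphate buffer at pH 7.4.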

[8] = biological target: T1, Serine/threonine-protein kinase PLK3; experiment: Binding affinity to human PLK3 (42 to 334 residues) expressed in mammalian expression system by kinome scan-based assay
Target sequence in this assay (Q9H4B4 whole entry, the tested form may be a part): as the sequence (Q9H4B4 whole entry, looked up, the tested form may be a part) above

[9] = biological target: T5, Bromodomain-containing protein 4 (Homo sapiens, UniProt O60885); experiment: Binding affinity to BRD4 (unknown origin) by isothermal calorimetry
[10] = biological target: T4, ALK tyrosine kinase receptor; experiment: Binding affinity to human ALK F1174L mutant (1088 to 1409 residues) expressed in mammalian expression system by kinome scan-based assay
[11] = biological target: T6, Serine/threonine-protein kinase PLK1 (Homo sapiens, UniProt P53350); experiment: Inhibition of PLK1 (unknown origin) using Ser/Thr 16 as substrate after 60 mins by Z-LYTE activity assay
[12] = biological target: T2, ALK tyrosine kinase receptor; experiment: Binding affinity to wild type human ALK (1088 to 1409 residues) expressed in mammalian expression system assessed as unbound protein level at 1 uM by kinome scan-based assay; in short: as §1
Target sequence in this assay (Q9UM73 19-1620 limits assumed): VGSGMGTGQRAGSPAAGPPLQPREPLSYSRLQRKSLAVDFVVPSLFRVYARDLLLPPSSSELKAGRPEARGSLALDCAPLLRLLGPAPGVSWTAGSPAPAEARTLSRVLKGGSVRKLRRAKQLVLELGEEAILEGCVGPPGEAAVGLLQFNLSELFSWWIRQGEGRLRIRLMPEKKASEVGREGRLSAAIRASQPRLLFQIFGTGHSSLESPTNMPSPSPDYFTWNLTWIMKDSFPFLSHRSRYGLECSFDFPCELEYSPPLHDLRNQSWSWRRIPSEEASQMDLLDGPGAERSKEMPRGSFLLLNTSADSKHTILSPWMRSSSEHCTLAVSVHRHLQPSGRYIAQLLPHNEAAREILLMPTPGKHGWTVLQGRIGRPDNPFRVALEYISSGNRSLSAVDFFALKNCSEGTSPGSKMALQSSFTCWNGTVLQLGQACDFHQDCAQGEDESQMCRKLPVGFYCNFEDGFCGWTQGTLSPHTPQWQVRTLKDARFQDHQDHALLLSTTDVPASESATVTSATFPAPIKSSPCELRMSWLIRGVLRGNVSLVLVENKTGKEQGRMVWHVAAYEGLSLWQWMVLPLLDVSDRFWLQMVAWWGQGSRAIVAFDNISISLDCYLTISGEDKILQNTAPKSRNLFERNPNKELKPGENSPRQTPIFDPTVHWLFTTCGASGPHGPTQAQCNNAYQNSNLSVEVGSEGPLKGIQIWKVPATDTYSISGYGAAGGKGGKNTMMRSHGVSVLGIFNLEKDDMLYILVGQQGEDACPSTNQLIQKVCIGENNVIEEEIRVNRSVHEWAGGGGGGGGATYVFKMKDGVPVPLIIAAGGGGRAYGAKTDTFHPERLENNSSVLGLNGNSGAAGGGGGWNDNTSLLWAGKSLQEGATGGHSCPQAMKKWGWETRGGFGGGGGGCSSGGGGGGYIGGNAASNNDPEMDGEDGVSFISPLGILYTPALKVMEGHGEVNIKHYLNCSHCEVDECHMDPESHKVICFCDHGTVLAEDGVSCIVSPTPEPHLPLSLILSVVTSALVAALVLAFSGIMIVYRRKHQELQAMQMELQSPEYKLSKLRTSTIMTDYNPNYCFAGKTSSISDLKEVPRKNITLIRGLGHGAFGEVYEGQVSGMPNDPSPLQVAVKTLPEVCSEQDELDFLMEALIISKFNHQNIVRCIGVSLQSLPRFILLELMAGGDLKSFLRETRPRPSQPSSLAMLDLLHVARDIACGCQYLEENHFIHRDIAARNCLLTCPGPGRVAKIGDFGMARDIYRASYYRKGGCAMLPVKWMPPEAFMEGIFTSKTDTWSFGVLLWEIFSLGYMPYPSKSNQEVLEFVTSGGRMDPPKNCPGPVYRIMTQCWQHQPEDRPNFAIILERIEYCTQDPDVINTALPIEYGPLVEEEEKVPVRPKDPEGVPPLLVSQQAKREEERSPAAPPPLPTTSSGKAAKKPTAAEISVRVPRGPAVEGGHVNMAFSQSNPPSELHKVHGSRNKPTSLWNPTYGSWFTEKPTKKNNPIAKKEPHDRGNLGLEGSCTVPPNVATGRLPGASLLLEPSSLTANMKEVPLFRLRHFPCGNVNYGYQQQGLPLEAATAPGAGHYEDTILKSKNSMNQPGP

[13] = biological target: T5, Bromodomain-containing protein 4; experiment: Inhibition of full-length C-terminal NanoLuc-tagged BRD4 BD1 (unknown origin) expressed in human HEK293 cells after 2 hrs by NanoBRET target engagement assay; format: cell-based
[14] = tested on: HeLa; experiment: Induction of cell cycle arrest in human HeLa cells at 4 to 10 uM after 24 hrs by propidium iodide-staining based flow cytometry; format: functional
[15] = Permeability of the compound at pH 7.4 by PAMPA; format: ADME; conditions: read-out: permeability
[16] = biological target: T4, ALK tyrosine kinase receptor; experiment: Inhibition of ALK F1174L mutant auto-phosphorylation in human Kelly cells after 3 hrs by MSD assay; format: cell-based
[17] = biological target: T3, Insulin receptor; experiment: Binding affinity to human INSR (997 to 1318 residues) expressed in mammalian expression system assessed as unbound protein level at 1 uM by kinome scan-based assay; in short: as §1
[18] = biological target: T6, Serine/threonine-protein kinase PLK1; experiment: Binding affinity to human PLK1 (33 to 325 residues) expressed in mammalian expression system assessed as unbound protein level at 1 uM by kinome scan-based assay; in short: as §1
[19] = biological target: T5, Bromodomain-containing protein 4
[20] = species on record: Homo sapiens; experiment: Selectivity ratio of IC50 for PLK1 (unknown origin) to IC50 for human N-terminal GST-tagged ALK F1174L mutant (1058 to 1620 residues)
[21] = species on record: Homo sapiens; experiment: Selectivity ratio of IC50 for PLK1 in human HeLa cells to IC50 for human N-terminal GST-tagged ALK F1174L mutant (1058 to 1620 residues); format: cell-based
[22] = biological target: T6, Serine/threonine-protein kinase PLK1; experiment: Binding affinity to human PLK1 (33 to 325 residues) expressed in mammalian expression system by kinome scan-based assay
[23] = biological target: T2, ALK tyrosine kinase receptor; experiment: Binding affinity to wild type human ALK (1088 to 1409 residues) expressed in mammalian expression system by kinome scan-based assay
Target sequence in this assay (Q9UM73 whole entry, the tested form may be a part): as the sequence (Q9UM73 whole entry, the tested form may be a part) above

[24] = biological target: T6, Serine/threonine-protein kinase PLK1; experiment: Inhibition of PLK1 (unknown origin) at 10 nM using Ser/Thr 16 as substrate after 60 mins by Z-LYTE activity assay
In short: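 PLK-1 Z'-LYTE activity assay run externally through the SelectScreen kinase profiling service. Percentage inhibition is measured at 10 nM compound.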

T6 sequence (P53350 whole entry, the tested form may be a part): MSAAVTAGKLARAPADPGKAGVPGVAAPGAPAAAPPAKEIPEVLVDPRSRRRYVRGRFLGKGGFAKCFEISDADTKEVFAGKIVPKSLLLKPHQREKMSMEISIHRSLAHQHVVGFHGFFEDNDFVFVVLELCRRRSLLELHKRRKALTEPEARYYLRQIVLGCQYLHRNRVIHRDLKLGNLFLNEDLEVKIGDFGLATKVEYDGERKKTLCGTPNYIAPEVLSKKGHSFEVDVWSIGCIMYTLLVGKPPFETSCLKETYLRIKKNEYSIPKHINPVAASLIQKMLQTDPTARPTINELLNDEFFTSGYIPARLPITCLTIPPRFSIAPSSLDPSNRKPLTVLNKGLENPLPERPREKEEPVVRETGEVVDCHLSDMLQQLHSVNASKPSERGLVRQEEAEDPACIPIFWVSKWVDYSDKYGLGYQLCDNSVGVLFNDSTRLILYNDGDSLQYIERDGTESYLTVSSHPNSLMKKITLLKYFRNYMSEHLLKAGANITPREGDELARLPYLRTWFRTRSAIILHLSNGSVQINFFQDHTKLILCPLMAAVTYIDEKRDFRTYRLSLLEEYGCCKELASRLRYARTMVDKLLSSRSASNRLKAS
T4 sequence (Q9UM73 19-1620 F1174L limits assumed): as the sequence (Q9UM73 19-1620 limits assumed) above, with F1156L counted along it

Structure (SMILES) | IC50 [5] [nM] | Kd [9] [nM] | IC50 [11] [nM] | deltaTm [19] [K] | further results
CCOc1cc(C2CCN(C)CC2)ccc1Nc1ncc2c(n1)N(Cc1ccccc1Br)[C@H](CC)C(=O)N2C | 150 |  |  | 2.9 | 
CCOc1cc(C2CCN(C)CC2)ccc1Nc1ncc2c(n1)N(Cc1scnc1C)[C@H](CC)C(=O)N2C | 370 |  |  | 4.6 | 
CC[C@@H]1C(=O)N(C)c2cnc(Nc3ccc(C(=O)NC4CCN(C)CC4)cc3OCC(C)C)nc2N1C1CCCC1 | 1700 | 73 |  | 7.2 | inhibition [24]: 43%
CCOc1cc(C2CCN(C)CC2)ccc1Nc1ncc2c(n1)N(Cc1cccc(Cl)c1)[C@H](CC)C(=O)N2C | 210 | 130 | 540 | 6.2 | 
CCOc1cc(C2CCN(C)CC2)ccc1Nc1ncc2c(n1)N(Cc1cccc(OC)c1)[C@H](CC)C(=O)N2C | 350 |  |  | 5.1 | 
CCOc1cc(C(=O)NC2CCN(C)CC2)ccc1Nc1ncc2c(n1)N(C1CCCC1)[C@H](CC)C(=O)N2C | 380 | 81 | 12 | 6 | 
CC[C@@H]1C(=O)N(C)c2cnc(Nc3ccc(C4CCN(C)CC4)cc3OC)nc2N1C1CCCC1 | 290 | 80 | 9.9 | 5.4 | 
CCOc1cc(C(=O)NC2CCN(C)CC2)ccc1Nc1ncc2c(n1)N(Cc1ccccc1)[C@H](CC)C(=O)N2C | 440 | 69 | 84 | 4.1 | 
CCOc1cc(C2CCN(C)CC2)ccc1Nc1ncc2c(n1)N(Cc1cccc(C#N)c1)[C@H](CC)C(=O)N2C | 370 | 78 | 1800 | 4.8 | 
CCOc1cc(C2CCN(C)CC2)ccc1Nc1ncc2c(n1)N(Cc1ccc(C)s1)[C@H](CC)C(=O)N2C | 220 |  |  | 8.3 | 

More lines, in order of falling IC50 [5], values ahead:

IC50 [5] [nM] | Kd [9] [nM] | IC50 [11] [nM] | deltaTm [19] [K] | Structure (SMILES) | further results
3400 |  |  | -0.2 | CCOc1cc(C(=O)NC2CCN(C)CC2)ccc1Nc1ncc2c(n1)N(C1CCCC1)[C@@H](CC)C(=O)N2C | inhibition [24]: 19%
680 |  |  | 5.8 | CCOc1cc(C2CCN(C)CC2)ccc1Nc1ncc2c(n1)N(Cc1ccc(Br)cc1)[C@H](CC)C(=O)N2C | 
520 |  |  | 0.2 | CCOc1cc(C(=O)NC2CCN(C)CC2)ccc1Nc1ncc2c(n1)N(C1CCCC1)CC(=O)N2C | inhibition [24]: 32%
490 | 73 | 110 | 6.7 | CCOc1cc(C(=O)NC2CCN(C)CC2)ccc1Nc1ncc2c(n1)N(Cc1cccc(Br)c1)[C@H](CC)C(=O)N2C | 
290 | 120 | 540 | 5 | CCOc1cc(C2CCN(C)CC2)ccc1Nc1ncc2c(n1)N(Cc1cccc(Br)c1)[C@H](CC)C(=O)N2C | 
85 | 54 | 290 | 4.7 | CCOc1cc(C2CCN(C)CC2)ccc1Nc1ncc2c(n1)N(Cc1ccccc1)[C@H](CC)C(=O)N2C | IC50 [3]: 1640 nM; IC50 [13]: 540 nM
63 | 63 | 68 | 5.4 | CCOc1cc(C2CCN(C)CC2)ccc1Nc1ncc2c(n1)N(Cc1sccc1C)[C@H](CC)C(=O)N2C | IC50 [3]: 1020 nM; IC50 [13]: 310 nM
17 | 44 | 125 | 7.1 | CCOc1cc(C2CCN(C)CC2)ccc1Nc1ncc2c(n1)N(Cc1cc(C)cs1)[C@H](CC)C(=O)N2C | logD [1]: 4.2; Activity [2]: 25%; IC50 [3]: 470 nM; Kd [4]: 190 nM; logP [6]: 6.1; solubility [7]: 90 µM (≈ 48.1 µg/mL); Kd [8]: 160 nM; Kd [10]: 23 nM; Activity [12]: 7.1%; IC50 [13]: 260 nM; Activity [14]: Active; Papp [15]: 49 ×10⁻⁶ cm/s; IC50 [16]: 1500 nM; Activity [17]: 25%; Activity [18]: 1%; Ratio IC50 [20]: 7; Ratio [21]: > 10; Kd [22]: 11 nM; Kd [23]: 89 nM
